From ChEMBL document CHEMBL3112466, “Structure-activity relationship analysis of imidazoquinolines with Toll-like receptors 7 and 8 selectivity and enhanced cytokine induction” (J Med Chem, 2014)
Activity calls are given as the source filed them. The rule behind the calls is not given here.

Legend:
[1] = biological target: T1, TLR7 and TLR8 (Mus musculus) (UniProt P58681+P58682); experiment: Agonist activity at TLR7/TLR8 in C57BL/6 mouse BMDC assessed as induction of IL-12p40 production at 30 uM after 3 days by flow cytometric analysis; type: protein assay
T1 sequence (P58681 whole entry, looked up): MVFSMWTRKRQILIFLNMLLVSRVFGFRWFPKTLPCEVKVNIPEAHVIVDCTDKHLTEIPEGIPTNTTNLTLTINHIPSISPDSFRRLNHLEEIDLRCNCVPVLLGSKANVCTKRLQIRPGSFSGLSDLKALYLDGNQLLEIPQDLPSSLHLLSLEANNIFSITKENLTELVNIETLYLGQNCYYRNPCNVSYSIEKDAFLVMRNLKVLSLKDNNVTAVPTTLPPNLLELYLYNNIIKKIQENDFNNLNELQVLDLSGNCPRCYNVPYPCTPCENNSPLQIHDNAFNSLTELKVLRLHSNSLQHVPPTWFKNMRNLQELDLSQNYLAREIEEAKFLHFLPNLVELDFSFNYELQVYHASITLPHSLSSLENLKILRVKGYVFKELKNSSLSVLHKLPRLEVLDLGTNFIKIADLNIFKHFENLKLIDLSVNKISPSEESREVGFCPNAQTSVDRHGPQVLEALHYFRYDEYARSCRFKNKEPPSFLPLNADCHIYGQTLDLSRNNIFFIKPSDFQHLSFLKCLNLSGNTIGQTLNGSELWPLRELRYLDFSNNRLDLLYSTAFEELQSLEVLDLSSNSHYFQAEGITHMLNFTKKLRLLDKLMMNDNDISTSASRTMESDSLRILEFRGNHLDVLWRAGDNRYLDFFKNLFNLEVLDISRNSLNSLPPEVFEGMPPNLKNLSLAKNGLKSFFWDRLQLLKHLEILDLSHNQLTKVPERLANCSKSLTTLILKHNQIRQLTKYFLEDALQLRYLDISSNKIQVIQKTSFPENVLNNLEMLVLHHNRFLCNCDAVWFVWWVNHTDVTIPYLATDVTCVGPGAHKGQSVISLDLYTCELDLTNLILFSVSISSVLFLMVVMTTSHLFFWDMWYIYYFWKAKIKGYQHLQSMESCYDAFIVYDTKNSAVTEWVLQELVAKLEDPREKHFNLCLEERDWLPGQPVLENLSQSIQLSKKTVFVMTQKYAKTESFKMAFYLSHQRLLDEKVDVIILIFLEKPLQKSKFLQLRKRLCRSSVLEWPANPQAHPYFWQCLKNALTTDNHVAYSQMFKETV
T1 sequence (P58682 whole entry, looked up): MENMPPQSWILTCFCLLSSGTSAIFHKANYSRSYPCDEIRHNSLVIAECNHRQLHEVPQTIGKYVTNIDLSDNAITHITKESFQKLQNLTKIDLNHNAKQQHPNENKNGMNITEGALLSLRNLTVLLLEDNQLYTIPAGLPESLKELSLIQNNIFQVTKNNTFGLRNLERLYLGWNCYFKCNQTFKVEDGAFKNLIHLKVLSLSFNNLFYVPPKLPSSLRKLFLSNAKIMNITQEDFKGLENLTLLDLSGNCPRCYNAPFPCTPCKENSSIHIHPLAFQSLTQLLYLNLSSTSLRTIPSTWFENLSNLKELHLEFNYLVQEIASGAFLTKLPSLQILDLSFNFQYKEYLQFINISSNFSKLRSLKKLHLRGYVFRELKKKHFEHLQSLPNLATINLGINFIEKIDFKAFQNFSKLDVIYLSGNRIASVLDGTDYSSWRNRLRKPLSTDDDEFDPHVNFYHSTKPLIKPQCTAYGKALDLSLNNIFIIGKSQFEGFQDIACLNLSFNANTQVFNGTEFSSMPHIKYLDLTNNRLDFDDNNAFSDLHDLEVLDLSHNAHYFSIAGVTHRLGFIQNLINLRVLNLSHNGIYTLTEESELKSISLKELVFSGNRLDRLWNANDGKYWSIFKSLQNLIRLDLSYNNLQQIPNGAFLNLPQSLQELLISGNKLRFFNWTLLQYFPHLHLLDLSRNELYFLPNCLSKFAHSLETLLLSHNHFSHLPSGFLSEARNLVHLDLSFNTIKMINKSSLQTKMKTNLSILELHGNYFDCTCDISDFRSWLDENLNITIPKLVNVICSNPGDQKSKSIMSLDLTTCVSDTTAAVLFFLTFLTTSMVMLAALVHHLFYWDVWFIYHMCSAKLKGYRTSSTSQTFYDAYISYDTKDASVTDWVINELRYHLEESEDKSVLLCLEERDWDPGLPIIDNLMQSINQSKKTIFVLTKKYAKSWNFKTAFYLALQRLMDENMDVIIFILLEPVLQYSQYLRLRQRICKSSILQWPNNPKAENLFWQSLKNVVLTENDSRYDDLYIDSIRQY
In short: (§1)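 BMDCs from femoral marrow of 6−8-week C57BL/6 mice; red cells lysed (0.83% NH₄Cl, 0.1% KHCO₃, 0.009% EDTA); 5 million cells per well cultured six days in complete RPMI with mouse GM-CSF 20 ng/mL. Stimulated with 30 μM compound for 3 days; supernatant cytokines quantified by flow cytometric bead array; measured in triplicate.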

[2] = biological target: T2, TLR7 and TLR8 (Homo sapiens) (UniProt Q9NYK1+Q9NR97); experiment: Agonist activity at TLR7/TLR8 in human PBMC assessed as induction of TNF-alpha production at 22.5 uM after 24 hrs by flow cytometric analysis; type: protein assay
In short: (§2)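 PBMCs isolated by Ficoll from three independent donors, plated in triplicate at 5 × 10⁵ cells per well, exposed to 22.5 μM compound for 24 h. Medium assayed for TNF-α and IFN-γ by flow cytometric bead array, IFN-α by ELISA.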

[3] = biological target: T1, TLR7 and TLR8 (Mus musculus); experiment: Agonist activity at TLR7/TLR8 in C57BL/6 mouse BMDC assessed as induction of IL-10 production at 30 uM after 3 days by flow cytometric analysis; type: protein assay; in short: as §1
[4] = biological target: T1, TLR7 and TLR8 (Mus musculus); experiment: Agonist activity at TLR7/TLR8 in C57BL/6 mouse BMDC assessed as induction of TNF-alpha production at 30 uM after 3 days by flow cytometric analysis; type: protein assay; in short: as §1
[5] = biological target: T1, TLR7 and TLR8 (Mus musculus); experiment: Agonist activity at TLR7/TLR8 in C57BL/6 mouse BMDC assessed as induction of IL-1beta production at 30 uM after 3 days by flow cytometric analysis; type: protein assay; in short: as §1
[6] = biological target: T2, TLR7 and TLR8 (Homo sapiens); experiment: Agonist activity at TLR7/TLR8 in human PBMC assessed as induction of IFN-alpha production at 22.5 uM after 24 hrs by ELISA; type: protein assay; in short: as §2
[7] = biological target: T2, TLR7 and TLR8 (Homo sapiens); experiment: Agonist activity at TLR7/TLR8 in human PBMC assessed as induction of IFN-gamma production at 22.5 uM after 24 hrs by flow cytometric analysis; type: protein assay; in short: as §2
[8] = biological target: T3, Toll-like receptor 7 (Homo sapiens, UniProt Q9NYK1); experiment: Agonist activity at human TLR-7 expressed in HEK293 cells after 24 hrs by SEAP reporter gene assay; type: cell-based
T3 sequence (Q9NYK1 whole entry): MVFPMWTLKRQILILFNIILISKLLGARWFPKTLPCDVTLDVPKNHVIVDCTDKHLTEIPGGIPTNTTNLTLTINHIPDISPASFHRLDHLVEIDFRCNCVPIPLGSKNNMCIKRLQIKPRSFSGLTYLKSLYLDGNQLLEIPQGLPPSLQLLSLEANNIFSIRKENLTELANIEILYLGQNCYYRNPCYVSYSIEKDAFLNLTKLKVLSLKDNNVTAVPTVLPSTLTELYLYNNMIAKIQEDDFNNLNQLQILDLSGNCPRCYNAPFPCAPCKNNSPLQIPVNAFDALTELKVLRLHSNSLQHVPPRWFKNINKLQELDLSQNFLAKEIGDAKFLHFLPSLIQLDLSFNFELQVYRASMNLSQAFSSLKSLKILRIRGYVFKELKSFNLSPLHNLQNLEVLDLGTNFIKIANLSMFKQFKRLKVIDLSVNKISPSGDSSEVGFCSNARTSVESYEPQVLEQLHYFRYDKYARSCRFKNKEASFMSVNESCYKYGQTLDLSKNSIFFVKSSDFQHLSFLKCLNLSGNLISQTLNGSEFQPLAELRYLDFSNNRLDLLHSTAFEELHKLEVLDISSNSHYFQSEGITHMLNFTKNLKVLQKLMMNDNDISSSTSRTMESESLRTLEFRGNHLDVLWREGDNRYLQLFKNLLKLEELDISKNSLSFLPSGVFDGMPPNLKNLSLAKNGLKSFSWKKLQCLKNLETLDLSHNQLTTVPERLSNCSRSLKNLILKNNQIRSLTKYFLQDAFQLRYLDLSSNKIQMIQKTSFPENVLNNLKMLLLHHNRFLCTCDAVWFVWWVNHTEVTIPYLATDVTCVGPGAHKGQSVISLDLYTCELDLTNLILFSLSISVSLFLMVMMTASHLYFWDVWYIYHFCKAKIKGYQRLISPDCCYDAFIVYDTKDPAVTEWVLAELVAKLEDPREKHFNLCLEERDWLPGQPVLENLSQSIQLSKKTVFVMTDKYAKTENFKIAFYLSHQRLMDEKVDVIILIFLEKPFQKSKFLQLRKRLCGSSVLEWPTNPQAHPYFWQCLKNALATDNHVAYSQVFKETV

[9] = biological target: T4, Toll-like receptor 8 (Homo sapiens, UniProt Q9NR97); experiment: Agonist activity at human TLR-8 expressed in HEK293 cells after 24 hrs by SEAP reporter gene assay; type: cell-based
T4 sequence (Q9NR97 whole entry): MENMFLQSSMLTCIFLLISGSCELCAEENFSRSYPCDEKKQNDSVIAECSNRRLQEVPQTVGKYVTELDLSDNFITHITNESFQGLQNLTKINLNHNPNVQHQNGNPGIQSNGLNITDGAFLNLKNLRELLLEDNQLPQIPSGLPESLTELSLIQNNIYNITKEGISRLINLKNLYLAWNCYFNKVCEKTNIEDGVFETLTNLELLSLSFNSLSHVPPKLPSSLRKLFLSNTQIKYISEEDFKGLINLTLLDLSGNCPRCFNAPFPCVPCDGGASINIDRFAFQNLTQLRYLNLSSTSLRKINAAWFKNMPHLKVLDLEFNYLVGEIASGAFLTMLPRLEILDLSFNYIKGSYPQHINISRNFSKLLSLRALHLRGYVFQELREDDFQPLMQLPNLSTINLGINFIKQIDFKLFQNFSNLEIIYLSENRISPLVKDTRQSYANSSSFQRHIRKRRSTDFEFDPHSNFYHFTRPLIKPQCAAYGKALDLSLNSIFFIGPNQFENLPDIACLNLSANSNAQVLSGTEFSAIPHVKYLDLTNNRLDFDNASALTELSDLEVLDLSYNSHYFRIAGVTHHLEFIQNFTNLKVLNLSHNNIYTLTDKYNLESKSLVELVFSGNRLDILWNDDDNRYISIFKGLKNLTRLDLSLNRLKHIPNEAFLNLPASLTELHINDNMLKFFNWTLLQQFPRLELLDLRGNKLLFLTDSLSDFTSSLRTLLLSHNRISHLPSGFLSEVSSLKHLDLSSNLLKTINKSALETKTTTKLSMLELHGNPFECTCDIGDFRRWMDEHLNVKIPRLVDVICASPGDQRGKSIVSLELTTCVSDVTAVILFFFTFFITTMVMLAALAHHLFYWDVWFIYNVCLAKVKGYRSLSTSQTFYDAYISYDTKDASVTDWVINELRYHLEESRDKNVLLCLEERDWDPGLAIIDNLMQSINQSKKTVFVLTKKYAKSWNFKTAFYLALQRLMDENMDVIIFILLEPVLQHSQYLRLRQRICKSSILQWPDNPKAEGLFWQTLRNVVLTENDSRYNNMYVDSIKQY
In short: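 HEK-293 cells transfected with human TLR-7 or TLR-8 plus NF-κB-inducible SEAP reporter; stimulated with 30 μM compound in DMEM/10% FBS for 24 h. Supernatant incubated with Quanti-blue substrate 1 h at 37 °C; SEAP read as absorbance at 650 nm.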

| Compound | Activity [1] | Activity [2] | Activity [3] | Activity [4] | Activity [5] | Activity [6] | Activity [7] | EC50 ([8]; read-out: EC50) | EC50 [9] | EC50 ([8]; hek293) |
| --- | --- | --- | --- | --- | --- | --- | --- | --- | --- | --- |
| CCOCc1nc2c(N)nc3ccccc3c2n1CC(C)(C)O | 236 pg/mL | Active | 49 pg/mL | 1740 pg/mL | 16 pg/mL |  |  |  |  |  |
| CCCCc1nc2c(N)nc3cc(C(=O)OC)ccc3c2n1C[C@@H](C)O | 416 pg/mL | Active | 20 pg/mL | 1160 pg/mL | 157 pg/mL | Active | Active |  |  |  |
| CC(C)Cn1cnc2c(N)nc3ccccc3c21 [IMIQUIMOD] | 133 pg/mL |  | 17 pg/mL | 308 pg/mL | 19 pg/mL |  |  | 10.7 µM | Not Active |  |
| CCCCc1nc2c(N)nc3cc(C(=O)OC)ccc3c2n1CCOCc1ccccc1 | 136 pg/mL |  | 25 pg/mL | 2240 pg/mL | 104 pg/mL |  |  |  |  |  |
| CCCCc1nc2c(N)nc3cc(C(=O)OC)ccc3c2n1CC(C)O (racemic) | 533 pg/mL | Active | 22 pg/mL | 1200 pg/mL | 275 pg/mL | Active | Active |  |  |  |
| CCCCc1nc2c(N)nc3cc(C(=O)OC)ccc3c2n1CC(C)(C)O | 393 pg/mL |  | 24 pg/mL | 1100 pg/mL | 108 pg/mL |  |  | 1.5 µM |  |  |
| COC(=O)c1ccc2c(c1)nc(N)c1nc(C)n(CC(C)(C)O)c12 | 73 pg/mL |  | 27 pg/mL | 819 pg/mL | 13 pg/mL |  |  |  | Not Active |  |
| CCCCCc1nc2c(N)nc3cc(C(=O)OC)ccc3c2n1CC(C)(C)O | 312 pg/mL | Active | 37 pg/mL | 1810 pg/mL | 1010 pg/mL | Active | Active |  |  |  |
| CCCCc1nc2c(N)nc3cc(C(=O)OC)ccc3c2n1CCO | 290 pg/mL |  | 18 pg/mL | 1210 pg/mL | 109 pg/mL |  |  |  |  |  |
| COC(=O)c1ccc2c(c1)nc(N)c1nc(Cc3ccccc3)n(CC(C)(C)O)c12 | 500 pg/mL |  | 15 pg/mL | 971 pg/mL | 60 pg/mL |  |  |  | Not Active |  |
| CCCCc1nc2c(N)nc3cc(C(=O)OC)ccc3c2n1C[C@H](C)O | 597 pg/mL | Active | 25 pg/mL | 1190 pg/mL | 301 pg/mL | Active | Active |  |  |  |
| COC(=O)c1ccc2c(c1)nc(N)c1ncn(CC(C)(C)O)c12 | 8 pg/mL |  | 9 pg/mL | 40 pg/mL | 6 pg/mL |  |  |  | Not Active | Not Active |
| CCc1nc2c(N)nc3cc(C(=O)OC)ccc3c2n1CC(C)(C)O | 78 pg/mL |  | 24 pg/mL | 1170 pg/mL | 11 pg/mL |  |  |  | Not Active |  |
| CCCCc1nc2c(N)nc3cc(C(=O)OC)ccc3c2n1CCOC | 267 pg/mL |  | 22 pg/mL | 1370 pg/mL | 484 pg/mL |  |  |  | Not Active |  |
| CCCc1nc2c(N)nc3cc(C(=O)OC)ccc3c2n1CC(C)(C)O | 365 pg/mL |  | 23 pg/mL | 1170 pg/mL | 33 pg/mL |  |  |  | Not Active |  |
